Data set [1] concerns TNF-α. Briefly: TNF-α level in supernatant of LPS-induced RAW264.7 cells. The settings on record: RAW264.7 cells supernatant, LPS 1 μg/mL, 1 μM, 48 h. Type of data set: cell-based. The gist of the method:
(§1)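 RAW264.7 cells were allowed to attach, then the medium was replaced with 1 μg/mL LPS plus test compound at final concentrations of 1, 10 and 100 μM, with DMSO used for solubilisation where needed. […] After 48 h culture, the supernatant was assayed for IL-1β, IL-6 and TNF-α. Values are means of three independent experiments, mean ± SD, compared by one-way ANOVA.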

A further data set concerns IL-1β. Briefly: IL-1β level in supernatant of LPS-induced RAW264.7 cells. The settings on record: RAW264.7 cells supernatant, LPS 1 μg/mL, 1 μM, 48 h. Type of data set: cell-based. The gist of the method: as §1
The test system of data set [2] is IL-6. In words: IL-6 level in supernatant of LPS-induced RAW264.7 cells. The settings on record: RAW264.7 cells supernatant, LPS 1 μg/mL, 1 μM, 48 h. It is filed as cell-based. The method, boiled down:
as §1

Data set [3] concerns CIA (collagen-induced arthritis) model. Briefly: Rat CIA. It is filed as in vivo. The settings on record: for paw volume of rats: CIA rats, 15 days.
Data set [4] deals with IL-6. Briefly: Rat CIA model, serum IL-6 concentration. Type of data set: in vivo. The settings on record: CIA rats, 50 and 100 (mg/kg)/day oral, compared with model group.
Data set [5] has as its system TNF-α. Briefly: Rat CIA model, serum TNF-α concentration. The settings on record: CIA rats, 50 and 100 (mg/kg)/day oral, compared with model group. Type of data set: in vivo.
Data set [6] relates to TLR4. In words: TLR4 protein expression in RAW264.7 cells by immunofluorescence. It is filed as cell-based. The settings on record: LPS-induced RAW264.7 cells, 1 μM, 24 h, vs model group. The gist of the method: (§2)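 They were PBS-washed, fixed in 4% fixative for 45 min, permeabilised with 0.25% Triton for 15 min and blocked with 5% BSA for 10 min. Staining used rabbit anti-mouse TLR4 or TNF-α (1:100, 4 °C overnight), FITC anti-rabbit (1:400, 37 °C, 30 min) and DAPI. Mean cell fluorescence was read by confocal microscopy.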

For data set [7], the system named is TNF-α. In words: TNF-α protein expression in RAW264.7 cells by immunofluorescence. The settings on record: LPS-induced RAW264.7 cells, 1 μM, 24 h, vs model group. It is filed as cell-based. The gist of the method: as §2
In data set [8] the test system is NF-κB. Briefly: NF-κB protein expression in RAW264.7 cells by immunofluorescence. Type of data set: cell-based. The settings on record: LPS-induced RAW264.7 cells, 1 μM, 24 h, vs model group.
The subject of data set [9] is TLR4. In words: TLR4 protein expression in RAW264.7 cells by Western blot. It is filed as cell-based. The settings on record: LPS-induced RAW264.7 cells, 1 μM, 24 h, vs model group. The method, boiled down: (§3)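 Lysis was in RIPA containing 1% PMSF on ice for 3–4 h, followed by centrifugation at 12000 rpm for 15 min. Supernatants were stored at −80 °C, and TLR4 and TNF-α protein were detected by Western blot.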
For orientation: A western blot detects proteins with antibodies after separation by electrophoresis.

Data set [10] concerns TNF-α. Briefly: TNF-α protein expression in RAW264.7 cells by Western blot. It is filed as cell-based. The settings on record: LPS-induced RAW264.7 cells, 1 μM, 24 h, vs model group. The gist of the method: as §3
Data set [11] concerns NF-κB. In words: NF-κB protein expression in RAW264.7 cells by Western blot. Type of data set: cell-based. The settings on record: LPS-induced RAW264.7 cells, 1 μM, 24 h, vs model group.
Data set [12] relates to TLR4. Briefly: TLR4 mRNA expression in RAW264.7 cells by RT-PCR. Type of data set: cell-based. The settings on record: LPS-induced RAW264.7 cells, 1 μM, 24 h, vs model group.
Data set [13] concerns TNF-α. Briefly: TNF-α mRNA expression in RAW264.7 cells by RT-PCR. It is filed as cell-based. The settings on record: LPS-induced RAW264.7 cells, 1 μM, 24 h, vs model group.
Data set [14] has as its system NF-κB. In words: NF-κB mRNA expression in RAW264.7 cells by RT-PCR. Type of data set: cell-based. The settings on record: LPS-induced RAW264.7 cells, 1 μM, 24 h, vs model group.
The nature of data set [15]: Pharmacokinetics in Sprague-Dawley rats. Type of data set: in vivo, rat. The settings on record: for maximum concentration: SD rats; for half-life: male, Sprague-Dawley, rat, plasma. The gist of the method:
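Male SD rats (6–8 weeks) received test compound in 10% DMSO + 10% Solutol HS15 + 80% (20% HP-β-CD saline), either 20 mg/kg via foot dorsal vein or 100 mg/kg by oral gavage. Samples were kept on wet ice and spun at 2000g for 5 min at 4 °C within 15 min. Plasma was analysed by LC-MS/MS.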

“Also recorded” adds a separate entry of the source.

Consider `CC(=O)CC(=O)C1CCCC1=O` (stereo not drawn) [Compound 3a, 1-(2-Oxocyclopentyl)butane-1,3-dione], for which the “Inflammatory factor TNF-α” value in the data set with TNF-α [1] stood at 520.6 ± 54.6 pg/L. Further, the “Inflammatory factor IL-1β” value in the data set with IL-1β amounted to 512.0 ± 85.0 pg/L. Also, the “Inflammatory factor IL-6” value with IL-6 [2] came to 196.2 ± 14.3 pg/L.

With `COC(=O)C1CCC(C(=O)CC(C)=O)C1=O` (stereo not drawn) [Compound 3g, Methyl 2-oxo-3-(3-oxobutanoyl)cyclopentane-1-carboxylate], the “Inflammatory factor TNF-α” value in the data set with TNF-α [1] is on record as 339.8 ± 49.2 pg/L. Moreover, the “Inflammatory factor IL-1β” value in the data set on IL-1β came to 408.2 ± 69.1 pg/L. In the data set with IL-6 [2], the “Inflammatory factor IL-6” value was determined as 170.3 ± 25.3 pg/L.

Take `CCOC(=O)C1CCC(C(=O)CC(C)=O)C1=O` (stereo not drawn) [Compound 3h, Ethyl 2-oxo-3-(3-oxobutanoyl)cyclopentane-1-carboxylate]: in the data set on TNF-α [1], the “Inflammatory factor TNF-α” value worked out at 524.7 ± 48.5 pg/L. The “Inflammatory factor IL-1β” value in the data set with IL-1β was 506.0 ± 65.1 pg/L. In addition, the “Inflammatory factor IL-6” value with IL-6 [2] amounted to 197.4 ± 21.3 pg/L.

For `CC(=O)CC(=O)C1CCC(C(C)=O)C1=O` (stereo not drawn) [Compound 3i, 1-(3-Acetyl-2-oxocyclopentyl)butane-1,3-dione], the “Inflammatory factor TNF-α” value in the data set with TNF-α [1] is on record as 424.5 ± 87.6 pg/L. In addition, in the data set on IL-1β, the “Inflammatory factor IL-1β” value was 558.4 ± 66.9 pg/L. The “Inflammatory factor IL-6” value with IL-6 [2] is 205.2 ± 25.9 pg/L.

In the case of `CCCCCC1C(=O)C(C(=O)CC(C)=O)CC1CC(=O)OC` (stereo not drawn) [Compound 3j, Methyl 2-(3-oxo-4-(3-oxobutanoyl)-2-pentylcyclopentyl)acetate], the “Inflammatory factor TNF-α” value in the data set on TNF-α [1] is recorded as 400.6 ± 60.2 pg/L. Moreover, the “Inflammatory factor IL-1β” value with IL-1β is reported as 488.8 ± 66.1 pg/L. Besides, the “Inflammatory factor IL-6” value in the data set with IL-6 [2] is listed as 163.8 ± 25.9 pg/L.

In general, half-life refers to the time in which the quantity being followed falls by half. Low values mean rapid decline, high ones slow decline. On to `CC(=O)CC(=O)C1CC(C)C(=O)C1=O` (stereo not drawn) [Compound 3k, 3-Methyl-5-(3-oxobutanoyl) cyclopentane-1,2-dione], for which the “Inflammatory factor TNF-α” value with TNF-α [1] was 217.8 ± 20.3 pg/L. Besides, the “Inflammatory factor IL-1β” value with IL-1β worked out at 278.6 ± 58.1 pg/L. The “Inflammatory factor IL-6” value in the data set on IL-6 [2] worked out at 96.6 ± 9.8 pg/L. For the same compound, the “paw volume of rats” value in data set [3] (high dose 100 (mg/kg)/day oral) and in data set [3] (low dose 50 (mg/kg)/day oral) was “basically unchanged” throughout. Further, the “effect in collagen-induced arthritis model compared with methotrexate” value in [3] (administered orally) was “effects similar to those of methotrexate; also recorded: effect similar to that of the positive control group methotrexate”. Further, in the data set on IL-6 [4], the “serum IL-6 concentration” value is “decreased significantly and reached the normal level”. In addition, the “serum TNF-α concentration” value with TNF-α [5] was “decreased significantly and reached the normal level”. For the same compound, the “expression of TLR4 protein (immunofluorescence)” value with TLR4 [6] is reported as “significantly down-regulated”. For the same compound, in the data set with TNF-α [7], the “expression of TNF-α protein (immunofluorescence)” value was “significantly down-regulated”. Besides, the “expression of NF-κB protein (immunofluorescence)” value with NF-κB [8] is recorded as “significantly down-regulated”. Also, in the data set with TLR4 [9], the “expression of TLR4 protein (Western blot)” value is “significantly down-regulated”. Besides, the “expression of TNF-α protein (Western blot)” value with TNF-α [10] was “significantly down-regulated”. Also, the “expression of NF-κB protein (Western blot)” value in the data set on NF-κB [11] is listed as “significantly down-regulated”. Moreover, in the data set with TLR4 [12], the “expression of TLR4 gene (RT-PCR)” value is on record as “significant down-regulated”. Further, the “expression of TNF-α gene (RT-PCR)” value in the data set with TNF-α [13] is “significant down-regulated”. Also, the “expression of NF-κB gene (RT-PCR)” value in the data set on NF-κB [14] is recorded as “significant down-regulated”. Further, the maximum concentration in data set [15] (intravenous dose 20 mg/kg) is 1603 ng/mL; in data set [15] (oral dose 100 mg/kg), 2014 ng/mL. The half-life in data set [15] (iv, 20 mg/kg) lay in the range of 30 to 60 min; in data set [15] (po, 100 mg/kg) it was 30 to 60 min.

As to `CN(Cc1cnc2nc(N)nc(N)c2n1)c1ccc(C(=O)N[C@@H](CCC(=O)O)C(=O)O)cc1` [methotrexate, reference compound], the “Inflammatory factor TNF-α” value in the data set with TNF-α [1] was 236.8 ± 18.7 pg/L. For the same compound, the “Inflammatory factor IL-1β” value in the data set on IL-1β came to 337.6 ± 47.8 pg/L. Besides, the “Inflammatory factor IL-6” value in the data set on IL-6 [2] is reported as 114.1 ± 2.8 pg/L. In the data set on TLR4 [6], the “expression of TLR4 protein (immunofluorescence)” value is recorded as “significantly down-regulated”. Further, the “expression of TNF-α protein (immunofluorescence)” value in the data set on TNF-α [7] is given as “significantly down-regulated”. Besides, in the data set with TLR4 [9], the “expression of TLR4 protein (Western blot)” value was “significantly down-regulated”. Also, the “expression of TNF-α protein (Western blot)” value in the data set with TNF-α [10] is “significantly down-regulated”. For the same compound, the “expression of TLR4 gene (RT-PCR)” value in the data set on TLR4 [12] is on record as “significantly down-regulated”. Further, in the data set with TNF-α [13], the “expression of TNF-α gene (RT-PCR)” value is “significantly down-regulated”.

Values taken from paper PMC11359639 (ACS Omega, 2024).
